Source: ChEMBL document CHEMBL1125747, “Design, synthesis, and physicochemical properties of a novel, conformationally restricted 2,3-dihydro-1,3,4-thiadiazole-containing angiotensin converting enzyme inhibitor which is preferentially eliminated by the biliary route in rats” (J Med Chem, 1991)

Key:
[1] = target: T1, Angiotensin-converting enzyme (Rattus norvegicus) (UniProt P47820); assay: Relative inhibitory activity against angiotensin I converting enzyme
T1 sequence (whole entry): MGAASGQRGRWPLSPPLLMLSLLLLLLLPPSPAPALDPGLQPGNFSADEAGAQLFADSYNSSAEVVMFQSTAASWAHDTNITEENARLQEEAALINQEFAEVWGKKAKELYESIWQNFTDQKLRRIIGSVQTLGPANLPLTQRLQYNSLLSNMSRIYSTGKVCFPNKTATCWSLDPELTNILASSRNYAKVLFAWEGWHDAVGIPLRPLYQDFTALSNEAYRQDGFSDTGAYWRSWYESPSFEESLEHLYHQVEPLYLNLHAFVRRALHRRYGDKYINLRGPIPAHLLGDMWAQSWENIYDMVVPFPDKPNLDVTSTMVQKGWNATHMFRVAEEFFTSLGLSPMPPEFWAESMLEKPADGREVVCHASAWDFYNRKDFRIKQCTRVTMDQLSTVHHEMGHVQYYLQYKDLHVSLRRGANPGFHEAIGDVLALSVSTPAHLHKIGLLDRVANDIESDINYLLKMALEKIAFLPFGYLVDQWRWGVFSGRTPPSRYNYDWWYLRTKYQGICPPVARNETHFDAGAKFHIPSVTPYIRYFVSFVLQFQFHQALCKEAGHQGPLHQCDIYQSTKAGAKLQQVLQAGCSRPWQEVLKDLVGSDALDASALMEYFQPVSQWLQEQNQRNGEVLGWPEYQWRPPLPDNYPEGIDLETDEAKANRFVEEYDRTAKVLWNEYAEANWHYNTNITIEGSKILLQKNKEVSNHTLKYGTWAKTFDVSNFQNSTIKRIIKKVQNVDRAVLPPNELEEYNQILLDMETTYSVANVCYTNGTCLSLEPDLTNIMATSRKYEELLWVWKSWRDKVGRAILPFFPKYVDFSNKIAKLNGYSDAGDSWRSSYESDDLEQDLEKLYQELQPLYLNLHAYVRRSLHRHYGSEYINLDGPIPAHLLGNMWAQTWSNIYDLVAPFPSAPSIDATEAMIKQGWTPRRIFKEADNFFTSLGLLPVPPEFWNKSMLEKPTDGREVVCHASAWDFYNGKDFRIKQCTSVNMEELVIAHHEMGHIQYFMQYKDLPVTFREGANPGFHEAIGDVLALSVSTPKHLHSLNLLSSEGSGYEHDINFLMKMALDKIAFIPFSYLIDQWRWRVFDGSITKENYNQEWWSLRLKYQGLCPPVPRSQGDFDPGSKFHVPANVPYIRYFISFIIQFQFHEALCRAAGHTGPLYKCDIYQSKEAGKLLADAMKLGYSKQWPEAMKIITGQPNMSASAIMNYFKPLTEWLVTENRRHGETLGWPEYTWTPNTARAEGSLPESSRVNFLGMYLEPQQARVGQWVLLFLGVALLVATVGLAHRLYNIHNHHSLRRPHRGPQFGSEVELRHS

[2] = target: T2, Angiotensin-converting enzyme (Rattus norvegicus, UniProt P47820); assay: Compound was tested for inhibitory activity against angiotensin I converting enzyme
T2 sequence (P47820 whole entry): T1 sequence (whole entry)

[3] = Compound was tested for its maximum lipophilicity.; format: physicochemical; conditions: octanol/water
Method in brief: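 Shake-flask distribution coefficients in octanol–aqueous buffer across pH, run in triplicate and reported as the mean. Aqueous phases were HCl below pH 2, McIlvaine citrate-phosphate at pH 2.2–4.8, and Sorensen phosphate above pH 5, all at ionic strength 0.02. Phases were assayed before and after partitioning by UV or reversed-phase HPLC. Maximum lipophilicity was taken from the distribution–pH profile.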

[4] = The acid dissociation constant, pKa was determined. a'' represents value of C-terminus carboxylic acid.; format: physicochemical
Method in brief: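 Ionization constants measured by potentiometric titration at 25 °C on a thermostated automatic titrator, with pKa calculated from pH-volume data. For one ester prodrug, constants were instead obtained by the partition method in Miglyol 812-aqueous buffer systems.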

[5] = The acid dissociation constant, pKa was determined.'a' represents value of C-terminus carboxylic acid.; format: physicochemical
Method in brief: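 Ionization constants came from potentiometric titration at 25 °C on a thermostated automatic titrator, with pKa calculated from the pH–volume data. For one ester, constants were instead determined by the partition method in Miglyol 812–aqueous buffer systems.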

[6] = Ratio of biliary and urinary excretion of angiotensin converting enzyme inhibitors in male rat after intravenous dosing.; format: functional, Urine
[7] = The acid dissociation constant, pKa was determined. 'a' represents value of C-terminus carboxylic acid.; format: physicochemical
Method in brief: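 Potentiometric titration at 25 °C on a thermostated automatic titrator. pKa values were calculated from pH–volume data. For one ester compound, ionization constants were instead obtained by the partition method in Miglyol 812–aqueous buffer systems.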

Compound	Relative activity [1]	Log Dmax [3]	further results
CC1=NN(C(=O)CCS)C(C(=O)O)S1 (stereo not given)	2.5		
COc1ccc(C2=NN(C(=O)CCS)C(C(=O)O)S2)cc1 (stereo not given)	1.3		
CC(C)(C)C1=NN(C(=O)CCS)C(C(=O)O)S1 (stereo not given)	5.6		
O=C(O)C1SC(c2ccco2)=NN1C(=O)CCS (stereo not given)	1		
CCC[C@H](N[C@@H](C)C(=O)N1N=C(C(C)(C)C)S[C@H]1C(=O)O)C(=O)O			IC50 [2]: 0.6 nM
NCCCC[C@H](N[C@@H](CCc1ccccc1)C(=O)O)C(=O)N1CCC[C@H]1C(=O)O [LISINOPRIL ANHYDROUS]		-2.86	pKa [4]: 11.1
CC(C)(C)C1=NN(C(=O)[C@H](CCCCN)N[C@@H](CCc2ccccc2)C(=O)O)[C@H](C(=O)O)S1			IC50 [2]: 0.7 nM
O=C(O)C1SC(c2ccc(C(F)(F)F)cc2)=NN1C(=O)CCS (stereo not given)	1.6		
CCOC(=O)[C@H](CCc1ccccc1)N[C@@H](C)C(=O)N1CC2(C[C@H]1C(=O)O)SCCS2		0.87	pKa [5]: 5.5
O=C(O)C1SC(C2CCCCC2)=NN1C(=O)CCS (stereo not given)	6.3		
O=C(O)C1SC(C23CC4CC(CC(C4)C2)C3)=NN1C(=O)CCS (stereo not given)	1.3		
C[C@H](N[C@@H](CCc1ccccc1)C(=O)O)C(=O)N1N=C(c2ccccc2)S[C@H]1C(=O)O			IC50 [2]: 1.5 nM

More lines, main results first:

Relative activity [1]	Log Dmax [3]	Compound	further results
	1.61	CCOC(=O)[C@H](CCc1ccccc1)N[C@@H](C)C(=O)N1N=C(C(C)(C)C)S[C@H]1C(=O)O [UTIBAPRIL]	pKa [5]: 5.4
1.3		O=C(O)C1SC(c2ccccc2)=NN1C(=O)CCS (stereo not given)	
	-0.7	C[C@H](N[C@@H](CCc1ccccc1)C(=O)O)C(=O)N1CCC[C@H]1C(=O)O [ENALAPRILAT ANHYDROUS]	pKa [5]: 8.02
	1.19	C[C@H](N[C@@H](CCc1ccccc1)C(=O)O)C(=O)N1N=C(C(C)(C)C)S[C@H]1C(=O)O [UTIBAPRILAT]	Ratio [6]: 14.6; pKa [5]: 8; IC50 [2]: 0.51 nM
	-0.06	CCOC(=O)[C@H](CCc1ccccc1)N[C@@H](C)C(=O)N1CCC[C@H]1C(=O)O	pKa [7]: 5.49
